In ChEMBL document CHEMBL1817648, “Synthesis and in vitro antibacterial activity of a series of novel gatifloxacin derivatives” (Eur J Med Chem, 2011) one finds MIC and CC50 data, which are given here for four compounds.

By MIC is commonly meant the least concentration at which growth counts as inhibited. The CC50 is the concentration that lowers cell viability or growth by half.

≈ marks a conversion by molar mass, not a printed value.

For series [1], the system named is Enterococcus faecalis. Kind of series: Antibacterial activity against Enterococcus faecalis 08-10 after 18 to 24 hrs by NCCLS M100-S11 two fold serial dilution method. It is filed as functional.
The nature of series [2]: Cytotoxicity against african green monkey Vero cells after 72 hrs by MTT assay. It is filed as cell-based. As to conditions: chlorocebus sabaeus. In short, it runs like this:
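Vero cells were kept in Minimum Essential Medium with Earle's salts plus 10% fetal bovine serum at 37 °C under 5% CO₂. Cells were seeded at 1 × 10⁴ per well and allowed to recover 24 h. Medium was then replaced with assay medium containing compound or no drug, and cells were exposed for 72 h. CC₅₀ is the 50% cellular cytotoxic concentration.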
(Tetrazolium dyes change colour on reduction, which living cells bring about.)

For series [3], the system named is Enterococcus faecalis. Put plainly: Antibacterial activity against Enterococcus faecalis 08-12 after 18 to 24 hrs by NCCLS M100-S11 two fold serial dilution method. It is filed as functional.
Series [4] relates to Staphylococcus epidermidis. Kind of series: Antibacterial activity against methicillin-resistant Staphylococcus epidermidis 09-4 after 18 to 24 hrs by NCCLS M100-S11 two fold serial dilution method. It is filed as functional. In outline: (§1)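 Two-fold serial dilution in agar medium. MIC read as the lowest concentration giving complete inhibition of bacterial growth after incubation at 35 °C for 18–24 h.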

For series [5], the system named is Escherichia coli. Kind of series: Antibacterial activity against Escherichia coli 08-22 after 18 to 24 hrs by NCCLS M100-S11 two fold serial dilution method. It is filed as functional.
The subject of series [6] is Klebsiella pneumoniae. Kind of series: Antibacterial activity against Klebsiella pneumoniae 09-23 after 18 to 24 hrs by NCCLS M100-S11 two fold serial dilution method. The format is functional.
Series [7] has as its system Staphylococcus epidermidis. Kind of series: Antibacterial activity against methicillin-sensitive Staphylococcus epidermidis 09-3 after 18 to 24 hrs by NCCLS M100-S11 two fold serial dilution method. It is filed as functional. In outline:
as §1

Series [8] concerns Pseudomonas aeruginosa. Kind of series: Antibacterial activity against Pseudomonas aeruginosa ATCC 27853 after 18 to 24 hrs by NCCLS M100-S11 two fold serial dilution method. It is filed as functional.
Series [9] has as its system Staphylococcus epidermidis. Put plainly: Antibacterial activity against methicillin-sensitive Staphylococcus epidermidis 09-6 after 18 to 24 hrs by NCCLS M100-S11 two fold serial dilution method. It is filed as functional. In short, it runs like this:
as §1

The test system of series [10] is Staphylococcus aureus. Put plainly: Antibacterial activity against methicillin-resistant Staphylococcus aureus 08-1 after 18 to 24 hrs by NCCLS M100-S11 two fold serial dilution method. It is filed as functional. In outline:
as §1

Series [11] concerns Klebsiella pneumoniae. Kind of series: Antibacterial activity against Klebsiella pneumoniae 09-22 after 18 to 24 hrs by NCCLS M100-S11 two fold serial dilution method. The format is functional.
The test system of series [12] is Staphylococcus aureus. Put plainly: Antibacterial activity against methicillin-sensitive Staphylococcus aureus 08-1 after 18 to 24 hrs by NCCLS M100-S11 two fold serial dilution method. The format is functional.
Series [13] deals with Staphylococcus aureus. Put plainly: Antibacterial activity against Staphylococcus aureus ATCC 25923 after 18 to 24 hrs by NCCLS M100-S11 two fold serial dilution method. The format is functional. Particulars: ATCC25923.
The test system of series [14] is Streptococcus pneumoniae. Put plainly: Antibacterial activity against Streptococcus pneumoniae 08-4 after 18 to 24 hrs by NCCLS M100-S11 two fold serial dilution method. The format is functional.
Series [15] relates to Streptococcus pneumoniae. Kind of series: Antibacterial activity against Streptococcus pneumoniae 08-2 after 18 to 24 hrs by NCCLS M100-S11 two fold serial dilution method. It is filed as functional.
The subject of series [16] is Pseudomonas aeruginosa. Kind of series: Antibacterial activity against Pseudomonas aeruginosa 09-32 after 18 to 24 hrs by NCCLS M100-S11 two fold serial dilution method. It is filed as functional.
The test system of series [17] is Enterococcus faecium. Kind of series: Antibacterial activity against Enterococcus faecium 08-2 after 18 to 24 hrs by NCCLS M100-S11 two fold serial dilution method. It is filed as functional.
Series [18] concerns Pseudomonas aeruginosa. Put plainly: Antibacterial activity against Pseudomonas aeruginosa 09-34 after 18 to 24 hrs by NCCLS M100-S11 two fold serial dilution method. The format is functional.
The test system of series [19] is Escherichia coli. Kind of series: Antibacterial activity against Escherichia coli ATCC 25922 after 18 to 24 hrs by NCCLS M100-S11 two fold serial dilution method. It is filed as functional. Particulars: ATCC25922.
Series [20] has as its system Enterococcus faecium. Kind of series: Antibacterial activity against Enterococcus faecium 08-7 after 18 to 24 hrs by NCCLS M100-S11 two fold serial dilution method. It is filed as functional.
The test system of series [21] is Escherichia coli. Kind of series: Antibacterial activity against Escherichia coli 08-21 after 18 to 24 hrs by NCCLS M100-S11 two fold serial dilution method. It is filed as functional.
Series [22] has as its system Pseudomonas aeruginosa. Put plainly: Antibacterial activity against Pseudomonas aeruginosa 09-33 after 18 to 24 hrs by NCCLS M100-S11 two fold serial dilution method. It is filed as functional.

Regarding `COc1c(N2CCN(C/C(C)=N/NC(C)=O)C(C)C2)c(F)cc2c(=O)c(C(=O)O)cn(C3CC3)c12` (stereo not drawn), the MIC in the series with Enterococcus faecalis [1] amounted to 16 µg/mL (≈ 32.8 µM); against Enterococcus faecalis [3] it was 16 µg/mL (≈ 32.8 µM); in series [4], 0.25 µg/mL (≈ 0.513 µM); with Escherichia coli [5] it was 16 µg/mL (≈ 32.8 µM); against Klebsiella pneumoniae [6], 4 µg/mL (≈ 8.2 µM); in [7], 0.25 µg/mL (≈ 0.513 µM). Besides, the MIC with Pseudomonas aeruginosa [8] amounted to 4 µg/mL (≈ 8.2 µM); in [9], 0.25 µg/mL (≈ 0.513 µM); with Staphylococcus aureus [10], 0.25 µg/mL (≈ 0.513 µM); in the series on Klebsiella pneumoniae [11] it was 0.25 µg/mL (≈ 0.513 µM); in the series on Staphylococcus aureus [12], 0.25 µg/mL (≈ 0.513 µM); with Staphylococcus aureus [13], 0.25 µg/mL (≈ 0.513 µM). The MIC came out at 0.25 µg/mL (≈ 0.513 µM) against Streptococcus pneumoniae [14]; 8 µg/mL (≈ 16.4 µM) in the series on Streptococcus pneumoniae [15]; 0.25 µg/mL (≈ 0.513 µM) against Pseudomonas aeruginosa [16]; 16 µg/mL (≈ 32.8 µM) with Enterococcus faecium [17]; 2 µg/mL (≈ 4.1 µM) in the series on Pseudomonas aeruginosa [18]; 8 µg/mL (≈ 16.4 µM) against Escherichia coli [19]. Also, the MIC was determined as 16 µg/mL (≈ 32.8 µM) with Enterococcus faecium [20], 16 µg/mL (≈ 32.8 µM) with Escherichia coli [21] and 64 µg/mL (≈ 131 µM) with Pseudomonas aeruginosa [22]. In addition, the midpoint of cytotoxicity in series [2], the CC50 at 72 h, lay at 707 µg/mL (≈ 1450 µM).
Turning to `COc1c(N2CCN(C/C(C)=N/NC(=O)c3ccncc3)C(C)C2)c(F)cc2c(=O)c(C(=O)O)cn(C3CC3)c12` (stereo not drawn), the MIC came out at 128 µg/mL (≈ 232 µM) against Enterococcus faecalis [1]; 128 µg/mL (≈ 232 µM) against Enterococcus faecalis [3]; 2 µg/mL (≈ 3.63 µM) in [4]; 64 µg/mL (≈ 116 µM) in the series with Escherichia coli [5]; 32 µg/mL (≈ 58.1 µM) against Klebsiella pneumoniae [6]; 0.25 µg/mL (≈ 0.454 µM) in series [7]. The MIC stood at 4 µg/mL (≈ 7.26 µM) in the series with Pseudomonas aeruginosa [8]; 0.25 µg/mL (≈ 0.454 µM) in series [9]; 32 µg/mL (≈ 58.1 µM) in the series on Staphylococcus aureus [10]; 16 µg/mL (≈ 29.1 µM) against Klebsiella pneumoniae [11]; 2 µg/mL (≈ 3.63 µM) in the series on Staphylococcus aureus [12]; 2 µg/mL (≈ 3.63 µM) against Staphylococcus aureus [13]. Further, the MIC against Streptococcus pneumoniae [14] was 4 µg/mL (≈ 7.26 µM); against Streptococcus pneumoniae [15], 32 µg/mL (≈ 58.1 µM); against Pseudomonas aeruginosa [16] it was 4 µg/mL (≈ 7.26 µM); with Enterococcus faecium [17], 64 µg/mL (≈ 116 µM); against Pseudomonas aeruginosa [18] it was 32 µg/mL (≈ 58.1 µM); in the series with Escherichia coli [19] it was 16 µg/mL (≈ 29.1 µM). In addition, the MIC came out at 64 µg/mL (≈ 116 µM) against Enterococcus faecium [20], 128 µg/mL (≈ 232 µM) against Escherichia coli [21] and 128 µg/mL (≈ 232 µM) against Pseudomonas aeruginosa [22]. The CC50 at 72 h in series [2] was determined as 250 µg/mL (≈ 454 µM).
For the compound `COc1c(N2CCN(C/C(C)=N/Nc3ccccc3)C(C)C2)c(F)cc2c(=O)c(C(=O)O)cn(C3CC3)c12` (stereo not drawn), the MIC stood at 4 µg/mL (≈ 7.67 µM) against Enterococcus faecalis [1]; 4 µg/mL (≈ 7.67 µM) against Enterococcus faecalis [3]; 0.25 µg/mL (≈ 0.479 µM) in [4]; 0.25 µg/mL (≈ 0.479 µM) in the series on Escherichia coli [5]; 0.125 µg/mL (≈ 0.24 µM) in the series with Klebsiella pneumoniae [6]; 0.25 µg/mL (≈ 0.479 µM) in series [7]. In addition, the MIC with Pseudomonas aeruginosa [8] came to 2 µg/mL (≈ 3.83 µM); in [9], 0.25 µg/mL (≈ 0.479 µM); against Staphylococcus aureus [10], 0.125 µg/mL (≈ 0.24 µM); against Klebsiella pneumoniae [11] it was 0.25 µg/mL (≈ 0.479 µM); with Staphylococcus aureus [12], 0.125 µg/mL (≈ 0.24 µM); in the series with Staphylococcus aureus [13], 0.125 µg/mL (≈ 0.24 µM). Besides, the MIC against Streptococcus pneumoniae [14] turned out to be 0.25 µg/mL (≈ 0.479 µM); with Streptococcus pneumoniae [15], 0.25 µg/mL (≈ 0.479 µM); against Pseudomonas aeruginosa [16], 0.25 µg/mL (≈ 0.479 µM); against Enterococcus faecium [17], 4 µg/mL (≈ 7.67 µM); in the series on Pseudomonas aeruginosa [18], 0.25 µg/mL (≈ 0.479 µM); against Escherichia coli [19], 0.5 µg/mL (≈ 0.959 µM). Besides, the minimum inhibitory concentration (MIC) against Enterococcus faecium [20], in the series with Escherichia coli [21] and against Pseudomonas aeruginosa [22] was 4 µg/mL (≈ 7.67 µM) in each case. In series [2], half-maximal cytotoxicity (CC50 at 72 h) was put at 11.1 µg/mL (≈ 21.2 µM).
As for `COc1c(N2CCN(C/C(C)=N/O)C(C)C2)c(F)cc2c(=O)c(C(=O)O)cn(C3CC3)c12` (stereo not drawn), the MIC in the series with Enterococcus faecalis [1] is greater than 128 µg/mL; against Enterococcus faecalis [3] it was greater than 128 µg/mL; in series [4], 0.25 µg/mL (≈ 0.56 µM); against Escherichia coli [5], greater than 128 µg/mL; in the series on Klebsiella pneumoniae [6], greater than 128 µg/mL; in series [7], 0.25 µg/mL (≈ 0.56 µM). Also, the MIC in the series with Pseudomonas aeruginosa [8] is 32 µg/mL (≈ 71.7 µM); in [9] it was 0.25 µg/mL (≈ 0.56 µM); against Staphylococcus aureus [10], greater than 128 µg/mL; in the series on Klebsiella pneumoniae [11], greater than 128 µg/mL; with Staphylococcus aureus [12], 0.25 µg/mL (≈ 0.56 µM); against Staphylococcus aureus [13], 0.25 µg/mL (≈ 0.56 µM). In addition, the MIC with Streptococcus pneumoniae [14] was 0.25 µg/mL (≈ 0.56 µM); against Streptococcus pneumoniae [15] it was 128 µg/mL (≈ 287 µM); against Pseudomonas aeruginosa [16] it was 32 µg/mL (≈ 71.7 µM); against Enterococcus faecium [17], greater than 128 µg/mL; in the series on Pseudomonas aeruginosa [18], greater than 128 µg/mL; against Escherichia coli [19] it was 128 µg/mL (≈ 287 µM). The MIC against Enterococcus faecium [20], against Escherichia coli [21] and against Pseudomonas aeruginosa [22] was greater than 128 µg/mL in each case. In series [2], the midpoint of cytotoxicity, the CC50 at 72 h, lay at 177 µg/mL (≈ 396 µM).
